In ChEMBL document CHEMBL1144873, “An orally bioavailable oxime ether capsid binder with potent activity against human rhinovirus” (J Med Chem, 2003):
In brackets after ≈: the same amount, converted by molar mass.

Experiments:
rhinovirus A2 [1] = assay: Anti-HRV activity against HRV-2 strain; format: functional, organism-based, human rhinovirus type 2; details: Rhinovirus A
Human rhinovirus 1A = assay: Anti-HRV activity against HRV-1A strain; format: functional, organism-based, human rhinovirus type 1
Summary of the method: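 Cell-culture cytopathic effect (CPE) inhibition assay adapted from a microplate tissue-culture method. Each test was run in duplicate. EC50 was read both visually and by dye uptake. Results varied by generally no more than one dilution between duplicate runs and between read-out methods.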

KB [2] = assay: (§1) Cellular toxicity in KB cells; format: functional; details: Homo sapiens
MRC5 = assay: Cellular toxicity in MRC-5 cells; format: functional; details: Homo sapiens
rhinovirus B14 [3] = assay: Anti-HRV activity against HRV-14 strain; format: functional, organism-based, human rhinovirus type 14; details: Rhinovirus B
KB [4] = assay: as §1; format: functional; details: Homo sapiens; remark: listed apart in the source
rhinovirus B14 [5] = assay: Anti-HRV activity against HRV serotype 14; format: functional, organism-based, human rhinovirus type 14; details: Rhinovirus B
rhinovirus A15 = assay: Anti-HRV activity against HRV serotype 15; format: functional, organism-based; details: Rhinovirus A
rhinovirus A16 = assay: Anti-HRV activity against HRV serotype 16; format: functional, organism-based; details: Rhinovirus A
rhinovirus A2 [6] = assay: Anti-HRV activity against HRV serotype 2; format: functional, organism-based, human rhinovirus type 2; details: Rhinovirus A
rhinovirus A29 = assay: Anti-HRV activity against HRV serotype 29; format: functional, organism-based; details: Rhinovirus A
rhinovirus A39 = assay: Anti-HRV activity against HRV serotype 39; format: functional, organism-based; details: Rhinovirus A
rhinovirus A45 = assay: Anti-HRV activity against HRV serotype 45; format: functional, organism-based; details: Rhinovirus A
rhinovirus A51 = assay: Anti-HRV activity against HRV serotype 51; format: functional, organism-based; details: Rhinovirus A
rhinovirus A59 = assay: Anti-HRV activity against HRV serotype 59; format: functional, organism-based; details: Rhinovirus A
rhinovirus A63 = assay: Anti-HRV activity against HRV serotype 63; format: functional, organism-based; details: Rhinovirus A
rhinovirus B70 = assay: Anti-HRV activity against HRV serotype 70; format: functional, organism-based; details: Rhinovirus B
rhinovirus B72 = assay: Anti-HRV activity against HRV serotype 72; format: functional, organism-based; details: Rhinovirus B
rhinovirus A85 = assay: Anti-HRV activity against HRV serotype 85; format: functional, organism-based; details: Rhinovirus A
rhinovirus B86 = assay: Anti-HRV activity against HRV serotype 86; format: functional, organism-based; details: Rhinovirus B
rhinovirus A89 = assay: Anti-HRV activity against HRV serotype 89; format: functional, organism-based, human rhinovirus type 89; details: Rhinovirus A
rhinovirus A9 = assay: Anti-HRV activity against HRV serotype 9; format: functional, organism-based; details: Rhinovirus A
Human rhinovirus sp. = assay: Percent inhibition of 100 HRV strains by the compound at a concentration of 0.064 ug/ml; format: functional
KB [7] = assay: Cellular toxicity against KB cells in HRV-14 strain; format: functional; details: Homo sapiens

Structure (SMILES): O=Cc1ccc(OCCC2CCN(c3ccc(Cl)nn3)CC2)cc1
- EC50 (rhinovirus A2 [1]): 2 µg/mL (≈ 5.78 µM)
- EC50 (Human rhinovirus 1A): 9.72 µg/mL (≈ 28.1 µM)
- CC50 (KB [2]): 20 µg/mL (≈ 57.8 µM)
- CC50 (MRC5): > 50 µg/mL

Structure (SMILES): CCO/N=C(\C)c1ccc(OCCC2CCN(c3ccc(C)nn3)CC2)cc1
- EC50 (rhinovirus B14 [3]): 0.004 µg/mL (≈ 0.0105 µM)
- EC50 (rhinovirus A2 [1]): 0.01 µg/mL (≈ 0.0261 µM)
- CC50 (KB [4]): > 1 µg/mL
- CC50 (KB [2]): > 1 µg/mL

Structure (SMILES): CCC(=O)c1ccc(OCCC2CCN(c3ccc(Cl)nn3)CC2)cc1
- EC50 (rhinovirus A2 [1]): 0.6 µg/mL (≈ 1.6 µM)
- EC50 (Human rhinovirus 1A): < 0.16 µg/mL
- CC50 (KB [2]): 7 µg/mL (≈ 18.7 µM)
- CC50 (MRC5): > 50 µg/mL

Structure (SMILES): CO/N=C(\C)c1ccc(OCCC2CCN(c3ccc(C)nn3)CC2)cc1
- EC50 (rhinovirus B14 [3]): 0.023 µg/mL (≈ 0.0624 µM)
- EC50 (rhinovirus A2 [1]): 0.08 µg/mL (≈ 0.217 µM)
- CC50 (KB [4]): > 1 µg/mL
- CC50 (KB [2]): > 1 µg/mL

Structure (SMILES): CC(C)S(=O)(=O)n1c(N)nc2ccc(/C(=N/O)c3ccccc3)cc21 [ENVIROXIME]
- EC50 (rhinovirus A2 [1]): 0.009 µg/mL (≈ 0.0251 µM)
- CC50 (KB [2]): 2 µg/mL (≈ 5.58 µM)

Structure (SMILES): CCO/N=C/c1ccc(OCCC2CCN(c3ccc(Cl)nn3)CC2)cc1
- EC50 (rhinovirus B14 [3]): 0.002 µg/mL (≈ 0.00514 µM)
- EC50 (Human rhinovirus 1A): < 0.16 µg/mL
- CC50 (KB [4]): 0.8 µg/mL (≈ 2.06 µM)
- CC50 (MRC5): > 50 µg/mL

Structure (SMILES): CCOC(=O)c1ccc(OCCC2CCN(c3ccc(C)nn3)CC2)cc1 [PIRODAVIR]
- EC50 (rhinovirus B14 [3]): 0.0016 µg/mL (≈ 0.00433 µM)
- EC50 (rhinovirus B14 [5]): 0.00365 µg/mL (≈ 0.00988 µM)
- EC50 (rhinovirus A15): 0.00702 µg/mL (≈ 0.019 µM)
- EC50 (rhinovirus A16): 0.0152 µg/mL (≈ 0.0412 µM)
- EC50 (rhinovirus A2 [6]): 0.00277 µg/mL (≈ 0.0075 µM)
- EC50 (rhinovirus A29): 0.00374 µg/mL (≈ 0.0101 µM)
- EC50 (rhinovirus A39): 0.0018 µg/mL (≈ 0.00487 µM)
- EC50 (rhinovirus A45): > 5 µg/mL
- EC50 (rhinovirus A51): 0.00521 µg/mL (≈ 0.0141 µM)
- EC50 (rhinovirus A59): 0.00437 µg/mL (≈ 0.0118 µM)
- EC50 (rhinovirus A63): 0.00083 µg/mL (≈ 0.00225 µM)
- EC50 (rhinovirus B70): 0.00214 µg/mL (≈ 0.00579 µM)
- EC50 (rhinovirus B72): 0.0348 µg/mL (≈ 0.0941 µM)
- EC50 (rhinovirus A85): 0.00472 µg/mL (≈ 0.0128 µM)
- EC50 (rhinovirus B86): 0.00956 µg/mL (≈ 0.0259 µM)
- EC50 (rhinovirus A89): 0.0057 µg/mL (≈ 0.0154 µM)
- EC50 (rhinovirus A9): 0.00205 µg/mL (≈ 0.00555 µM)
- inhibition at 0.064 µg/mL (Human rhinovirus sp.): 80%
- EC50 (Human rhinovirus 1A): < 0.16 µg/mL
- CC50 (MRC5): > 50 µg/mL
- CC50 (KB [7]): > 1 µg/mL

Structure (SMILES): CC(C)O/N=C/c1ccc(OCCC2CCN(c3ccc(Cl)nn3)CC2)cc1
- EC50 (rhinovirus B14 [3]): 0.018 µg/mL (≈ 0.0447 µM)
- EC50 (rhinovirus A2 [1]): 0.02 µg/mL (≈ 0.0496 µM)
- CC50 (KB [4]): 0.7 µg/mL (≈ 1.74 µM)
- CC50 (KB [2]): 1 µg/mL (≈ 2.48 µM)

Structure (SMILES): Cc1cc(CCCOc2c(C)cc(-c3noc(C(F)(F)F)n3)cc2C)on1 [PLECONARIL]
- EC50 (rhinovirus B14 [5]): 0.0313 µg/mL (≈ 0.0821 µM)
- EC50 (rhinovirus A15): 0.0698 µg/mL (≈ 0.183 µM)
- EC50 (rhinovirus A16): 0.108 µg/mL (≈ 0.283 µM)
- EC50 (rhinovirus A2 [6]): 0.0265 µg/mL (≈ 0.0694 µM)
- EC50 (rhinovirus A29): 0.0454 µg/mL (≈ 0.119 µM)
- EC50 (rhinovirus A39): 0.0449 µg/mL (≈ 0.118 µM)
- EC50 (rhinovirus A45): 1.91 µg/mL (≈ 5 µM)
- EC50 (rhinovirus A51): 0.0304 µg/mL (≈ 0.0797 µM)
- EC50 (rhinovirus A59): 0.387 µg/mL (≈ 1.02 µM)
- EC50 (rhinovirus A63): 0.0623 µg/mL (≈ 0.163 µM)
- EC50 (rhinovirus B70): 0.0539 µg/mL (≈ 0.141 µM)
- EC50 (rhinovirus B72): 0.469 µg/mL (≈ 1.23 µM)
- EC50 (rhinovirus A85): 0.034 µg/mL (≈ 0.0892 µM)
- EC50 (rhinovirus B86): 0.07 µg/mL (≈ 0.184 µM)
- EC50 (rhinovirus A89): 0.0293 µg/mL (≈ 0.0769 µM)
- EC50 (rhinovirus A9): 0.0372 µg/mL (≈ 0.0974 µM)

Structure (SMILES): NNC(=O)c1ccc(OCCC2CCN(c3ccc(Cl)nn3)CC2)cc1
- EC50 (rhinovirus A2 [1]): 4 µg/mL (≈ 10.6 µM)
- EC50 (Human rhinovirus 1A): 8.52 µg/mL (≈ 22.7 µM)
- CC50 (KB [2]): 20 µg/mL (≈ 53.2 µM)
- CC50 (MRC5): > 50 µg/mL

Structure (SMILES): Cc1ccc(N2CCC(CCOc3ccc(/C=N/O)cc3)CC2)nn1
- EC50 (rhinovirus B14 [3]): 0.062 µg/mL (≈ 0.182 µM)
- EC50 (rhinovirus A2 [1]): > 0.25 µg/mL
- CC50 (KB [4]): > 0.25 µg/mL
- CC50 (KB [2]): > 0.25 µg/mL

Structure (SMILES): C=CCO/N=C/c1ccc(OCCC2CCN(c3ccc(Cl)nn3)CC2)cc1
- EC50 (rhinovirus B14 [3]): 0.006 µg/mL (≈ 0.015 µM)
- EC50 (rhinovirus A2 [1]): 0.006 µg/mL (≈ 0.015 µM)
- CC50 (KB [4]): 0.4 µg/mL (≈ 0.998 µM)
- CC50 (KB [2]): 0.5 µg/mL (≈ 1.25 µM)

Structure (SMILES): CCC/N=C/c1ccc(OCCC2CCN(c3ccc(Cl)nn3)CC2)cc1
- EC50 (rhinovirus A2 [1]): 6 µg/mL (≈ 15.5 µM)
- EC50 (Human rhinovirus 1A): 4.12 µg/mL (≈ 10.6 µM)
- CC50 (KB [2]): 30 µg/mL (≈ 77.5 µM)
- CC50 (MRC5): > 50 µg/mL

Structure (SMILES): CCOC(=O)c1ccc(OCCC2CCN(c3ccc(Cl)nn3)CC2)cc1
- EC50 (rhinovirus A2 [1]): < 0.05 µg/mL
- EC50 (Human rhinovirus 1A): < 0.16 µg/mL
- CC50 (KB [2]): 50 µg/mL (≈ 128 µM)
- CC50 (MRC5): > 50 µg/mL

Structure (SMILES): CN/N=C/c1ccc(OCCC2CCN(c3ccc(Cl)nn3)CC2)cc1
- EC50 (rhinovirus A2 [1]): 2 µg/mL (≈ 5.35 µM)
- EC50 (Human rhinovirus 1A): 1.01 µg/mL (≈ 2.7 µM)
- CC50 (KB [2]): 10 µg/mL (≈ 26.7 µM)
- CC50 (MRC5): > 50 µg/mL

Structure (SMILES): Clc1ccc(N2CCC(CCOc3ccc(/C=N/OCc4ccccc4)cc3)CC2)nn1
- EC50 (rhinovirus B14 [3]): 0.4 µg/mL (≈ 0.887 µM)
- EC50 (rhinovirus A2 [1]): 0.9 µg/mL (≈ 2 µM)
- CC50 (KB [4]): 0.6 µg/mL (≈ 1.33 µM)
- CC50 (KB [2]): 0.6 µg/mL (≈ 1.33 µM)

Structure (SMILES): CC/C(=N\OC)c1ccc(OCCC2CCN(c3ccc(Cl)nn3)CC2)cc1
- EC50 (rhinovirus B14 [3]): 0.2 µg/mL (≈ 0.496 µM)
- EC50 (rhinovirus A2 [1]): 0.4 µg/mL (≈ 0.993 µM)
- CC50 (KB [4]): 0.6 µg/mL (≈ 1.49 µM)
- CC50 (KB [2]): > 1 µg/mL

Structure (SMILES): CCCO/N=C/c1ccc(OCCC2CCN(c3ccc(Cl)nn3)CC2)cc1
- EC50 (rhinovirus B14 [3]): 0.01 µg/mL (≈ 0.0248 µM)
- EC50 (rhinovirus A2 [1]): 0.004 µg/mL (≈ 0.00993 µM)
- CC50 (KB [4]): 0.4 µg/mL (≈ 0.993 µM)
- CC50 (KB [2]): > 1 µg/mL

Structure (SMILES): CO/N=C/c1ccc(OCCC2CCN(c3ccc(C)nn3)CC2)cc1
- EC50 (rhinovirus B14 [3]): 0.004 µg/mL (≈ 0.0113 µM)
- EC50 (rhinovirus A2 [1]): 0.15 µg/mL (≈ 0.423 µM)
- CC50 (KB [4]): > 1 µg/mL
- CC50 (KB [2]): > 1 µg/mL
